According to ChEMBL document CHEMBL1141320, “Antioxidant flavonoid glycosides from aerial parts of the fern Abacopteris penangiana” (J Nat Prod, 2007):
Activity calls are given as the source filed them. The calls are words filed in the database; no cut-off is given here.

Assay: Antioxidant activity assessed as ABTS radical scavenging activity after 15 mins by TEAC assay
Type: functional
How it was run: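 ABTS (7 mM in water) oxidized with potassium persulfate (2.45 mM final), kept dark at room temperature 16 h, diluted with water to A734 0.700 ± 0.003. Sample added to diluted ABTS•+ (0–20 µM final); A734 decrease read after 15 min. Triplicate, with solvent blanks. Percent inhibition plotted against concentration alongside Trolox standard; TEAC = Trolox concentration matching antioxidant potential of 1 mM sample.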

For COc1ccc([C@@H]2C[C@@H](O)c3c(O[C@@H]4O[C@H](CO)[C@@H](O)[C@H](O)[C@H]4O)c(C)c(O[C@@H]4O[C@H](CO)[C@@H](O)[C@H](O)[C@H]4O)c(C)c3O2)cc1, the Activity was “inactive”.
With COc1ccc([C@@H]2C[C@@H](O)c3c(c(C)c(O[C@@H]4O[C@H](CO)[C@@H](O)[C@H](O)[C@H]4O)c(CO)c3O[C@@H]3O[C@H](CO)[C@@H](O)[C@H](O)[C@H]3O)O2)cc1 the Activity was “inactive”.
In the case of COc1ccc([C@@H]2C[C@H]3O[C@H]4[C@H](Oc5c(C)c(O[C@@H]6O[C@H](CO)[C@@H](O)[C@H](O)[C@H]6O)c(C)c(c53)O2)O[C@H](CO)[C@@H](O)[C@@H]4O)cc1, the Activity is reported as “inactive”.

COCc1c(O)c(C)c2c3c1O[C@@H]1O[C@H](CO)[C@@H](O)[C@H](O)[C@H]1O[C@@H]3C[C@@H](c1ccc(O)cc1)O2 and COCc1c(O)c(C)c2c3c1O[C@@H]1O[C@H](CO)[C@@H](O)[C@H](O)[C@H]1O[C@@H]3C[C@@H](c1ccc(OC)cc1)O2 are within 1.5-fold of each other in Activity: 1.51 mM for the first, 1.03 mM for the second.

O=c1c(O[C@@H]2O[C@H](CO)[C@@H](O)[C@H](O)[C@H]2O)c(-c2ccc(O)c(O)c2)oc2cc(O)cc(O)c12 and O=c1c(O[C@@H]2O[C@H](CO)[C@@H](O)[C@H](O)[C@H]2O)c(-c2ccc(O)cc2)oc2cc(O)cc(O)c12 are within 1.5-fold of each other in Activity: 1.91 mM for the first, 1.46 mM for the second.

Cc1c(O)c(C)c2c3c1O[C@@H]1O[C@H](CO)[C@@H](O)[C@H](O)[C@H]1O[C@@H]3C[C@@H](c1ccc(O)cc1)O2 and Cc1c(O)c(C)c2c3c1O[C@@H]1O[C@H](CO)[C@@H](O)[C@H](O)[C@H]1O[C@H]3C[C@@H](c1ccc(O)cc1)O2 are within 1.5-fold of each other in Activity: 1.32 mM for the first, 1.44 mM for the second.

COc1ccc([C@@H]2C[C@@H]3O[C@H]4[C@H](Oc5c(C)c(O)c(C)c(c53)O2)O[C@H](CO)[C@@H](O)[C@@H]4O)cc1 and COc1ccc([C@@H]2C[C@H]3O[C@H]4[C@H](Oc5c(C)c(O)c(C)c(c53)O2)O[C@H](CO)[C@@H](O)[C@@H]4O)cc1 are within 1.5-fold of each other in Activity: 1.1 mM for the first, 1.36 mM for the second.

Compared with O=c1c(O)c(-c2ccc(O)c(O)c2)oc2cc(O)cc(O)c12, Cc1c(O[C@@H]2O[C@H](CO)[C@@H](O)[C@H](O)[C@H]2O)c(CO)c(O[C@@H]2O[C@H](CO)[C@@H](O)[C@H](O)[C@H]2O)c2c1O[C@H](c1ccc(O)cc1)C[C@H]2O is 3.2-fold lower in Activity: 3.74 mM for the first, 1.17 mM for the second.
